Source: PubChem BioAssay (The Scripps Research Institute Molecular Screening Center)
The list is not random: actives were taken first. Their share in the collection is about 2.4%.
NPY Y1 blocker: antagonists of human neuropeptide Y receptor Y1. HEK293-CNG Y1 cells, membrane potential fluorescence; NPY at EC95, then isoproterenol. inhibition, % at 3.6 µM. actives 1% (n = 200,000). AID 1040;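 active = inhibition above the campaign mean inhibition of all tested compounds plus 3 SD, cut at about 20% in these data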;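 note: 0% = DMSO wells given NPY plus isoproterenol and 100% = isoproterenol alone without NPY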
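Test system: HEK293 cells co-expressing NPY Y1 receptor and cyclic-nucleotide gated channel; Also added: NPY (25 nM), isoproterenol (1 µM), Ro 20-1724 (25 µM); Compound dosing: one concentration, 3.6 µM, in 0.4% DMSO; Timing: dye 3 h, compound 60 min room temperature, stimulation 45 min; Technique: Membrane-potential fluorescent dye readout.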
NPY-Y1 PAM-ag: human NPY-Y1 potentiation or agonism, primary screen; P25929; NPY-Y1 expressing cells, potentiator/agonist activation; activation, % at 3.6 µM; actives 0.37% (n = 220,000); AID 1304; in the data active = activation above about 33%, passing the limit was not always enough;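 note: cells stimulated with NPY at EC10 then isoproterenol at EC100; 0% = low agonist plus stimulus and 100% = saturating agonist plus stimulus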
S1P4 antagonist: antagonists of human S1P4 receptor. S1P4-expressing cells, antagonist mode, reporter read-out. inhibition, % at 4.98 µM. actives 0.26% (n = 220,000). AID 1510; in the data active = inhibition above about 29%;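 note: 0% = wells stimulated with agonist and 100% = vehicle wells without agonist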
Target sequence (O95977 whole entry, looked up): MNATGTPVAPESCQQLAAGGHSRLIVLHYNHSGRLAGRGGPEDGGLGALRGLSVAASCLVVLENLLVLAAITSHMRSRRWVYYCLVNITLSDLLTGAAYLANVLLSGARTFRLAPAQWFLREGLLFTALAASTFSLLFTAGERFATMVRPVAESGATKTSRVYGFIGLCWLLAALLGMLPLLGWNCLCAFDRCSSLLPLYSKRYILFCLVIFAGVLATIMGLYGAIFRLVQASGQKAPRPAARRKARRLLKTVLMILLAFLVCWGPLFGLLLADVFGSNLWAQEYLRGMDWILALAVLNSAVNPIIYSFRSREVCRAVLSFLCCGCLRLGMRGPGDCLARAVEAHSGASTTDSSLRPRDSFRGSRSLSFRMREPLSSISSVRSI
NPY2 pot ag: potentiators or agonists of human neuropeptide Y receptor Y2; P49146; cells expressing NPY-Y2, potentiator/agonist read-out; activation, % at 3.6 µM; actives 0.45% (n = 220,000); AID 1359; in the data active = activation above about 27%;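 note: cells stimulated with NPY near EC25 plus isoproterenol at EC100; 0% = vehicle plus submaximal agonist and 100% = vehicle plus saturating agonist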
S1P4 agonist: agonists of human S1P4 receptor; O95977; S1P4-expressing cell line, agonist reporter assay; activation, % at 4.98 µM; actives 0.35% (n = 220,000); AID 1509; in the data active = activation above about 11%;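 note: 0% = DMSO vehicle and 100% = reference agonist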
NPY Y2 blocker: NPY-Y2 (human) receptor antagonism | actives 0.99% (n = 140,000) | inhibition, % at 2.7 µM | NPY-Y2 expressing cells, antagonist mode | P49146; in the data active = inhibition above about 17%;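 note: 0% = vehicle with agonist challenge and 100% = reference antagonist with challenge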
* marks the source's active call; other numbers are inactive results; . = not tested or not shown.

SMILES	NPY Y1 blocker	NPY-Y1 PAM-ag	S1P4 antagonist	NPY2 pot ag	S1P4 agonist	NPY Y2 blocker
CCn1c(N)nc2c1c(=O)n(C)c(=O)n2C	1	-7	-2	1	-2	-1
CC(C)NCC(O)COC1C2CC3CC(C2)CC1C3 (configuration not stated)	-9	48*	-12	32*	3	.
CC1CC(C)CN(C(=O)c2ccc3c(c2NCCO)C(=O)c2ccccc2C3=O)C1 (configuration not stated)	-18	55*	-9	49*	-1	-9
CC(=O)Nc1sc(N)nc1-c1ccccc1	-1	-5	-6	1	0	10
C=CCn1c(SCC(=O)Nc2ncc(Cc3cc(Cl)ccc3Cl)s2)nnc1-c1ccncc1	13	-13	4	-12	0	5
O=C(COC(=O)c1cc2ccccc2cc1O)NC(=O)NCc1ccco1	21*	-15	-10	-29	1	.
Cc1cc2c(OCC(O)CNC3CCCCC3)cccc2[nH]1 (configuration not stated)	-11	110*	-17	103*	0	.
Cc1nc2ccccn2c(=O)c1CCN1CCC(C(=O)c2ccc(F)cc2)CC1	4	-35	-1	-3	81*	2
Cc1nonc1-c1csc(N)n1	3	5	-2	4	1	.
CCC(=O)OCc1c(C(F)(F)F)nn(C)c1Sc1ccc(F)cc1	10	-3	-2	-2	11*	7
N#Cc1ccc(/C=N/NC(=O)c2cc(-c3cccs3)nc3ccccc23)cc1	1	-19	-22	-22	1	7
CC(C)COP(=O)(OCC(C)C)C(Nc1ccccc1)c1ccc(F)cc1 (configuration not stated)	31*	-12	-4	1	-1	23*
COC(=O)c1cc(S(=O)(=O)n2nc(C)c(Br)c2C)c(Cl)cc1Cl	-6	52*	-8	34*	1	4
COc1ccc(C(=O)C(CCCCC(CN(C)C)C(=O)c2ccc(OC)cc2)CN(C)C)cc1 (configuration not stated)	21*	-93	-1	-23	-4	22*
Cc1cc(O)c(C(C)C)cc1C1(c2cc(C(C)C)c(O)cc2C)OC(=O)c2ccccc21	.	76*	7	70*	-1	.
CCOC(=O)N1CCN(CC(O)COc2ccccc2C(C)C)CC1 (configuration not stated)	-10	79*	-4	59*	0	2
COc1ccc(C(O)Cn2cc([N+](=O)[O-])nc2C)cc1 (configuration not stated)	.	11	-11	18	0	.
COc1ccc(O[C@H]2C=C[C@@H](c3ccccc3)O[C@@H]2COC(=O)CC/C(C)=N/OC[C@@H](O)COCc2ccco2)cc1	7	-21	15	-3	-1	12
O=C(c1sc2cc([N+](=O)[O-])ccc2c1Cl)N1CCOCC1	-4	13	4	11	1	1
CCN(CC)S(=O)(=O)c1cccc(-n2c(O)c(C=Nc3ccccc3C(=O)O)c3ccccc3c2=O)c1	.	48*	-5	74*	1	.
CN(Cc1ccccc1)Cc1nc2c(c(=O)n(C)c(=O)n2C)n1CCc1ccccc1	22*	-36	-7	-7	-2	23*
CCc1[nH]nc2c1C(c1cccnc1)C(C#N)=C(N)O2 (configuration not stated)	1	5	-15	8	0	2
CCCCCC(=O)Nc1nc(C)c(-c2csc(Nc3ccccc3OC)n2)s1	14	13	-28	12	-1	-1
O=c1[nH]c(CN2CCN(C/C=C/c3ccccc3)CC2)nc2ccccc12	1	-31	-3	5	2	2
Cc1ccc(C(C(=O)NC(C)(C)C)N(Cc2ccco2)C(=O)Cn2nnc(-c3cccs3)n2)cc1 (configuration not stated)	20*	-132	-10	-42	0	34*
COc1cccc(-c2nc(N3CCN(Cc4ccccc4)CC3)c3ccccc3n2)c1O	.	16	2	-4	0	.
O=C(c1cnccn1)N(Cc1cccs1)C1(C(=O)NC2CCCC2)CCCCC1	42*	-27	-2	-15	-1	26*
CS(=O)(=O)N(CC(=O)NCc1ccncc1)c1ccc(F)c(Cl)c1	0	-9	-3	0	2	.
CC(=O)ON1C(C)(C)Cc2noc(N)c2C1(C)C	3	56*	18	55*	-1	-2
O=C(c1ccccc1)c1ccc(OCC(O)CN2CCN(Cc3ccccc3)CC2)cc1 (configuration not stated)	3	-49	8	-7	0	4
